Experimental data taken from ChEMBL document CHEMBL1949587 (Bioorg Med Chem, 2012).
Values after ≈ are worked out from the molar mass of the structure shown. Active and inactive are the calls of the source. The calls are words filed in the database; no cut-off is given here.

What was measured:
[1] = Cytotoxicity in fibroblast cells assessed as morphological change at 4 to 20 uM; assay type: cell-based
[2] = Tmax in nude mouse at 30 mg/kg, po by LC-MS/MS analysis; assay type: ADME, organism-based; parameters: dose 30 mg/kg, route oral; conditions: in vivo
Method in brief: (§1)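 Female nude mice given single oral dose in DMSO/Cremophor EL/1% Tween 80 (1:1:8 v/v/v) by stomach sonde. Blood taken at 30 min, 1, 2, 4, 7 and 24 h (n = 2/time point). Plasma precipitated with CH3CN/MeOH plus internal standard, filtered, measured by LC-MS/MS (LLOQ 20 ng/mL). Parameters by non-compartmental analysis; CL given as CL/F.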

[3] = Cmax in nude mouse at 30 mg/kg, po by LC-MS/MS analysis; assay type: ADME, organism-based; parameters: dose 30 mg/kg, route oral; conditions: in vivo; method in brief: as §1
[4] = Oral bioavailability in nude mouse at 10 mg/kg by LC-MS/MS analysis; assay type: ADME, organism-based; conditions: in vivo; method in brief: as §1
Calu-6 [5] = test: Antitumor activity against human Calu6 cells xenografted in po dosed BALB/c mouse assessed as tumor growth inhibition administered qd for 11 days; assay type: functional; conditions: for ED50: Calu-6, po, 264 h
Method in brief: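 Calu-6 cells in Hanks' balanced salt solution, 5.0 × 10⁶ per mouse, implanted s.c. in flank of female Balb/c nude mice. Once tumors reached 150 mm³, oral dosing once daily for 11 days. Tumor volume = 1/2 × long × short² diameter; growth inhibition from volume change in treated versus control group.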

Mus musculus = test: Toxicity in human Calu6 cells xenografted BALB/c mouse assessed as body weight change at 1 to 10 mg/kg, po qd for 11 days; assay type: organism-based, Calu-6; parameters: dose 1-10 mg/kg, route oral; conditions: in vivo, 264 h
Method in brief: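 Calu-6 xenografts (5.0 × 10⁶ cells s.c., female Balb/c nude mice). Once tumors reached 150 mm³, oral dosing once daily for 11 days at 1, 3 and 10 mg/kg. Body weight change recorded as percent over the treatment period.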

WiDr = test: Antiproliferative activity against human WiDr cells assessed as cell growth inhibition; assay type: cell-based
COLO 205 = test: Antiproliferative activity against human COLO205 cells assessed as cell growth inhibition; assay type: cell-based
HCT-15 = test: Antiproliferative activity against human HCT15 cells assessed as cell growth inhibition; assay type: cell-based
QG-56 = test: Antiproliferative activity against human QG56 cells assessed as cell growth inhibition; assay type: cell-based
NCI-H441 = test: Antiproliferative activity against human NCI-H441 cells assessed as cell growth inhibition; assay type: cell-based
[6] = Antiproliferative activity against human MDA-MB-435S cells assessed as cell growth inhibition; assay type: cell-based
DU-145 = test: Antiproliferative activity against human DU145 cells assessed as cell growth inhibition; assay type: cell-based
PC-3 = test: Antiproliferative activity against human PC3 cells assessed as cell growth inhibition; assay type: cell-based
BXPC-3 = test: Antiproliferative activity against human BxPC3 cells assessed as cell growth inhibition; assay type: cell-based
PANC-1 = test: Antiproliferative activity against human PANC1 cells assessed as cell growth inhibition; assay type: cell-based
MKN-28 = test: Antiproliferative activity against human MKN28 cells assessed as cell growth inhibition; assay type: cell-based
NCI-N87 = test: Antiproliferative activity against human NCI-N87 cells assessed as cell growth inhibition; assay type: cell-based
CCRF-CEM = test: Antiproliferative activity against human CCRF-CEM cells assessed as cell growth inhibition; assay type: cell-based
K562 = test: Antiproliferative activity against human K562 cells assessed as cell growth inhibition; assay type: cell-based
[7] = Antiproliferative activity against human JOK1 cells assessed as cell growth inhibition; assay type: cell-based
[8] = Antiproliferative activity against human KG1a cells assessed as cell growth inhibition; assay type: cell-based; conditions: KG-1a
Insulin receptor = Insulin receptor (Homo sapiens, UniProt P06213); test: Inhibition of INSR
[9] = molecular target: Proto-oncogene tyrosine-protein kinase Src (Homo sapiens, UniProt P12931); test: Inhibition of Src
[10] = molecular target: Tyrosine-protein kinase ABL1 (Homo sapiens, UniProt P00519); test: Inhibition of ABL
[11] = molecular target: Cyclin-dependent kinase 1 (Homo sapiens, UniProt P06493); test: Inhibition of CDK1
NCI-H460 = test: Antiproliferative activity against human NCI-H460 cells assessed as cell growth inhibition; assay type: cell-based
MDA-MB-231 = test: Antiproliferative activity against human MDA-MB-231 cells assessed as cell growth inhibition; assay type: cell-based
[12] = Antiproliferative activity against human KPL4 cells assessed as cell growth inhibition; assay type: cell-based
Calu-6 [13] = test: Antiangiogenic activity in human Calu6 cells xenografted in BALB/c mouse assessed as microvessel density reduction at 1 to 10 mg/kg, po qd for 11 days measured 24 hrs after last postdose by immunohistochemical staining method; assay type: functional, organism-based
Method in brief: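 Female Balb/c nude mice given Calu-6 cells s.c. in the flank, 5.0×10⁶ cells per mouse. Dosing was oral, once daily for 11 days, starting once tumors reached 150 mm³. Tumors taken 24 h after the last dose and frozen-sectioned from the mid-portion. Vessels stained with anti-mouse CD31 and counted by image analysis. Density decrease expressed against control.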

[14] = Solubility of the compound in fasted state simulated intestinal fluid at 10 mM after 2 hrs by HPLC-UV analysis; assay type: physicochemical
Method in brief: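 Triplicate samples made from 10 mM DMSO stocks. DMSO evaporated (1 h), residue dissolved in FaSSIF and shaken 2 h. Solutions filtered, filtrate analysed by UV or HPLC-UV against a four-point calibration curve from the stocks. Result in µg/mL.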

[15] = Oral bioavailability in nude mouse at 30 mg/kg by LC-MS/MS analysis; assay type: ADME, organism-based; conditions: in vivo; method in brief: as §1
Calu-6 [16] = test: Antitumor activity against human Calu6 cells xenografted in BALB/c mouse assessed as tumor growth inhibition at 150 mg/kg, po qd for 11 days; assay type: functional, organism-based; parameters: dose 150 mg/kg
Method in brief: (§2)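 Female Balb/c nude mice carried s.c. flank Calu-6 xenografts, 5.0×10⁶ cells in Hanks' solution. At 200 mm³, mice were randomized into 4 groups (n = 5): vehicle, 150 mg/kg, sunitinib 80 mg/kg, or both. Each group dosed orally once daily for 11 days. Volume = 1/2 × long × short². Inhibition from volume change against control.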

Calu-6 [17] = test: Antitumor activity against human Calu6 cells xenografted in BALB/c mouse assessed as tumor growth inhibition at 150 mg/kg, po qd for 11 days in presence of sunitinib; assay type: functional, organism-based; parameters: dose 150 mg/kg; method in brief: as §2

Chain of Insulin receptor (P06213 28-758 limits assumed): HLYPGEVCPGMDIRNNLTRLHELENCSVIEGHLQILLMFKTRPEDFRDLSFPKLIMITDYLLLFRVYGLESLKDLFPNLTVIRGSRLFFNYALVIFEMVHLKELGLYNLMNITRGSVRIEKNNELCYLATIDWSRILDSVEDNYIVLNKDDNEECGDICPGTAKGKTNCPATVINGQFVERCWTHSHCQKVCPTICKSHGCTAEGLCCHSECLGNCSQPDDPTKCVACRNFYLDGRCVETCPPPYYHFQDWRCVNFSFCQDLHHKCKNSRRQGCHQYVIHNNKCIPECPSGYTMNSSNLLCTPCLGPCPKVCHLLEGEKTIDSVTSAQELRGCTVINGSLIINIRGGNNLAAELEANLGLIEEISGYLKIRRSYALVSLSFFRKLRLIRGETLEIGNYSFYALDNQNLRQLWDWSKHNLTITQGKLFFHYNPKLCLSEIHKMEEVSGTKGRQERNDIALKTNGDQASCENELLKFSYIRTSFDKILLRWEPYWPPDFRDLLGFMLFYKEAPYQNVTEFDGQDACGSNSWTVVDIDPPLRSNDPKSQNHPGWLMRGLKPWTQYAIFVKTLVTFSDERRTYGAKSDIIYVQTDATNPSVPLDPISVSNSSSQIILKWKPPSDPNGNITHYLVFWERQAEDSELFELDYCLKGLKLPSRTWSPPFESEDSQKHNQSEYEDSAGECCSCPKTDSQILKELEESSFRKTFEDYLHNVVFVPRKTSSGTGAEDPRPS
Chain of Insulin receptor (P06213 763-1382 limits assumed): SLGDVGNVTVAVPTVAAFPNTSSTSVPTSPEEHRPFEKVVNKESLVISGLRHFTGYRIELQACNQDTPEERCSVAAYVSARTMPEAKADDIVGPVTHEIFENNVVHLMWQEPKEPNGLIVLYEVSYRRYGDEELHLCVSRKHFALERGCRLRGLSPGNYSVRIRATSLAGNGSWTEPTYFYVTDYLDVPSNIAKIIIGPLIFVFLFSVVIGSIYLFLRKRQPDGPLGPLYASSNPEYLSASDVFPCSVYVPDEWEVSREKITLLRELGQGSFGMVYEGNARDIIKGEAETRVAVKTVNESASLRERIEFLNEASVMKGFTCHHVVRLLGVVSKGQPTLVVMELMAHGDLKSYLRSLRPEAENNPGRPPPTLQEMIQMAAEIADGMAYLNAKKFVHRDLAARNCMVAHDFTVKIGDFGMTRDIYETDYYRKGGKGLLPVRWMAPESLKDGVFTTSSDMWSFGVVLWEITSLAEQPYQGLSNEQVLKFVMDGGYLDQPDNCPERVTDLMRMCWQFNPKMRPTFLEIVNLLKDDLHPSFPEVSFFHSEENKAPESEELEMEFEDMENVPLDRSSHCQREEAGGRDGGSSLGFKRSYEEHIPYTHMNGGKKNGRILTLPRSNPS
Chain of Tyrosine-protein kinase ABL1 (P00519 whole entry): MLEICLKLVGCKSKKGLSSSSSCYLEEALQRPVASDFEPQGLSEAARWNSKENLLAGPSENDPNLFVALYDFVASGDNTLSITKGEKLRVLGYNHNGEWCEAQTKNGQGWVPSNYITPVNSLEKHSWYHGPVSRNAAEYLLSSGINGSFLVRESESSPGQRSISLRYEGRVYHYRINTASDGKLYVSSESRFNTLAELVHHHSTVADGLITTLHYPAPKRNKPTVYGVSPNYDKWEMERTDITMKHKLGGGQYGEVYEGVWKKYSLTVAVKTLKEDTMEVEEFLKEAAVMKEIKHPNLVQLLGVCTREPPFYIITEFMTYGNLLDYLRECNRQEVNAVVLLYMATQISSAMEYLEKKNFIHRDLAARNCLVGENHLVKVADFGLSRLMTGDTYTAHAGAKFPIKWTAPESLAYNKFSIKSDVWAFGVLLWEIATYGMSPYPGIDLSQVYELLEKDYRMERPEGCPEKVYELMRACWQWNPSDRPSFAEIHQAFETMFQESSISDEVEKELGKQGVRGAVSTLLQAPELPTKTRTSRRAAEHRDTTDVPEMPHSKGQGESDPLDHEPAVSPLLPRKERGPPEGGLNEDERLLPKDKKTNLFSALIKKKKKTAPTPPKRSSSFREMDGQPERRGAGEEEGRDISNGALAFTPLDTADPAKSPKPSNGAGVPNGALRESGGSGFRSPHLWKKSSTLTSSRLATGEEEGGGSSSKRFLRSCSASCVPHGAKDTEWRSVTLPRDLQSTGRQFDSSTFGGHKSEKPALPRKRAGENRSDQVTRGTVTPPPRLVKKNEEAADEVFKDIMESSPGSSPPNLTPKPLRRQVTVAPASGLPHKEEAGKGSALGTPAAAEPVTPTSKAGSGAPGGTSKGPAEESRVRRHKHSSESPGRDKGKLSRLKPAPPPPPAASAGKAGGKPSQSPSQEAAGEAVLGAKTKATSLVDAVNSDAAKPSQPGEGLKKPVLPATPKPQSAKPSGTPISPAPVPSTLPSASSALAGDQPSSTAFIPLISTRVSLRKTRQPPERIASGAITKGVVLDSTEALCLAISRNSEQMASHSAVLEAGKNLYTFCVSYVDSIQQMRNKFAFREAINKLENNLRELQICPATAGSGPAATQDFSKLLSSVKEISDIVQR
Chain of Cyclin-dependent kinase 1 (P06493 whole entry): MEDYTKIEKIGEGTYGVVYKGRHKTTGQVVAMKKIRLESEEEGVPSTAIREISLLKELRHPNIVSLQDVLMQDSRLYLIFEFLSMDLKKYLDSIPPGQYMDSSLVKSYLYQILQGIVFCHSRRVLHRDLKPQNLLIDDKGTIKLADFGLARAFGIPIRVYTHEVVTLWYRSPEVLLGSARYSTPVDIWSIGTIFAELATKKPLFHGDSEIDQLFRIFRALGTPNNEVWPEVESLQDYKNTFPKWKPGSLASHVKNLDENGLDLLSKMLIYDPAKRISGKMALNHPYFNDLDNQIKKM
Chain of Proto-oncogene tyrosine-protein kinase Src (P12931 2-536 limits assumed): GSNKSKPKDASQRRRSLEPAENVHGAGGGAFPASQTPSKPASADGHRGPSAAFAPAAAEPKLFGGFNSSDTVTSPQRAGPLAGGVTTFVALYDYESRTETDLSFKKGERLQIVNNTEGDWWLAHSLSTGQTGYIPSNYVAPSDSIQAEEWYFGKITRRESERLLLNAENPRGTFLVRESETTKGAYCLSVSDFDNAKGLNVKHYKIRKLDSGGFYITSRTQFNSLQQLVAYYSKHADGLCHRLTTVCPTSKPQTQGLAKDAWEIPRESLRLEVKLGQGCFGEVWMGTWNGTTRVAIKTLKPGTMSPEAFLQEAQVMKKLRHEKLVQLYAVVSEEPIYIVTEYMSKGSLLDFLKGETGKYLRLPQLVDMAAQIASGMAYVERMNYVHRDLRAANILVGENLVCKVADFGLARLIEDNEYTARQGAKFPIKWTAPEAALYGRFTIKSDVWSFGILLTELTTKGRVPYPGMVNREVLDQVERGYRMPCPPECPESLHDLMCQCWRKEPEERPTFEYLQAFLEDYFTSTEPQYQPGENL

## COc1ccc(C(=O)NC[C@H](O)CO)cc1/C=C/c1ccc(Cl)cc1
[1]
  Activity: Non-toxic
[2]
  Tmax: 1 h
[3]
  Cmax: 9370 ng/mL
[4]
  bioavailability: 90%
Calu-6 [5]
  TGI: Dose-dependent effect
  ED50: 2.3 mg/kg
Mus musculus
  Activity: Non-toxic
WiDr
  IC50: 15 µM
COLO 205
  IC50: 18 µM
HCT-15
  IC50: 29 µM
QG-56
  IC50: 21 µM
NCI-H441
  IC50: 34 µM
[6]
  IC50: 69 µM
DU-145
  IC50: 23 µM
PC-3
  IC50: 17 µM
BXPC-3
  IC50: 51 µM
PANC-1
  IC50: 49 µM
MKN-28
  IC50: 23 µM
NCI-N87
  IC50: 52 µM
CCRF-CEM
  IC50: 30 µM
K562
  IC50: 36 µM
[7]
  IC50: 38 µM
[8]
  IC50: 20 µM
Insulin receptor
  IC50: > 50 µM
[9]
  IC50: > 50 µM
[10]
  IC50: > 50 µM
[11]
  IC50: > 50 µM
NCI-H460
  IC50: 24 µM
MDA-MB-231
  IC50: 38 µM
[12]
  IC50: 15 µM
Calu-6 [13]
  Activity: Active
[14]
  solubility at 2 h, 10000 µM: 263 µg/mL (≈ 727 µM)

## COc1ccc(C(=O)NC[C@@H](O)CO)cc1/C=C/c1ccc(Cl)cc1
[1]
  Activity: Non-toxic
[2]
  Tmax: 1 h
[3]
  Cmax: 8270 ng/mL
[15]
  bioavailability: 100%
Calu-6 [5]
  TGI: Dose-dependent effect
  ED50: 3.2 mg/kg
Mus musculus
  Activity: Non-toxic
Calu-6 [16]
  TGI: Active
Calu-6 [17]
  TGI: Active
WiDr
  IC50: 7 µM
COLO 205
  IC50: 18 µM
HCT-15
  IC50: 20 µM
QG-56
  IC50: 23 µM
NCI-H441
  IC50: 25 µM
[6]
  IC50: 74 µM
DU-145
  IC50: 5.3 µM
PC-3
  IC50: 24 µM
BXPC-3
  IC50: 27 µM
PANC-1
  IC50: 39 µM
MKN-28
  IC50: 15 µM
NCI-N87
  IC50: 52 µM
CCRF-CEM
  IC50: 20 µM
K562
  IC50: 29 µM
[7]
  IC50: 31 µM
[8]
  IC50: 17 µM
Insulin receptor
  IC50: > 50 µM
[9]
  IC50: > 50 µM
[10]
  IC50: > 50 µM
[11]
  IC50: > 50 µM
NCI-H460
  IC50: 15 µM
MDA-MB-231
  IC50: 39 µM
[12]
  IC50: 4.9 µM
Calu-6 [13]
  Activity: Active
[14]
  solubility at 2 h, 10000 µM: 225 µg/mL (≈ 622 µM)
